WT yeast gro inh: growth inhibition of WT yeast, mitochondrial fusion screen; inhibition, % at 10 µM; hit rate 2.1% among 190,000; mitochondrial fusion phenotypic screen, WT strain; in the data active = inhibition above about 58%; tested in S. cerevisiae
EBV gp42 block: blocks Epstein-Barr virus glycoprotein 42 binding; AID 1085; Q1HVG2; hit rate 0.42% among 220,000; Fluorescence polarization binding assay, mP read-out; inhibition, % (tested at 21.74 µM); in the data active = inhibition above about 50%
Target sequence (Q1HVG2 whole entry, looked up): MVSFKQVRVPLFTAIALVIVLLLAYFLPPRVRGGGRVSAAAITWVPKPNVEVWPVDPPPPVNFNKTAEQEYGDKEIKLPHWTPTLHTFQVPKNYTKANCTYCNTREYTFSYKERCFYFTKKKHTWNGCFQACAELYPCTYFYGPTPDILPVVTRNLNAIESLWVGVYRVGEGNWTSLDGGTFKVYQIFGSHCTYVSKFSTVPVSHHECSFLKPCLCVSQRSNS
14-3-3 Bad PPI: disrupts binding of bovine 14-3-3 zeta to phospho-Bad peptide; P63103; hit rate 0.71% among 220,000; inhibition, % at 21.7 µM; TR-FRET 14-3-3zeta/Dy647-pBad peptide displacement, 1 h; AID 781;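 active = inhibition above about 70%, limit read from the data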;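 also: 0% = full 14-3-3 plus peptide FRET controls and 100% = background without 14-3-3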
Target sequence (P63103 whole entry, looked up): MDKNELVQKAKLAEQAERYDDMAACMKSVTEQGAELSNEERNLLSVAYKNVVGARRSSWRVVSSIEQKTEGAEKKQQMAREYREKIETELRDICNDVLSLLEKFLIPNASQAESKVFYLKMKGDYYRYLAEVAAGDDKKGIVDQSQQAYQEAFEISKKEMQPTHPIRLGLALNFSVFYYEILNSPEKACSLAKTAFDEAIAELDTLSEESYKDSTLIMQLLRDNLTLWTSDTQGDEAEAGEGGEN
RBBP9 inhibitor: blocks human serine hydrolase RBBP9. inhibition, % at 7.94 µM. hit rate 0.2% among 220,000. AID 1515. O75884. recombinant RBBP9, FP-Rh probe fluorescence polarization;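 active = inhibition above the campaign mean of all tested compounds plus 3 SD, cut at about 14% in these data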;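 also: plate controls were DMSO wells with RBBP9 for no effect and wells lacking RBBP9 protein for full effect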
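Controls: DMSO-treated enzyme wells and wells lacking RBBP9 | Material: RBBP9 protein | Technique: Fluorescence polarization | Replication: Single well per compound, no replicates | Buffer or medium: Tris-NaCl-Pluronic buffer, pH 8.0 | Timing: 30 min compound preincubation, 45 min probe labeling, 25 °C | Read-out basis: Percent inhibition from mP, scaled between DMSO and no-protein wells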
eIF4E-4G inh: eIF4E/eIF4G interaction inhibition in translation initiation; inhibition, % at 21.7 µM; TR-FRET eIF4E-eIF4GI(517-606) binding, 2 h; P63073+Q04637; hit rate 0.37% among 220,000;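 also: 0% = full FRET control wells and 100% = background wells lacking eIF4GI fragment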
p47phox inh: p47phox (human) inhibition | P14598 | p47phox/p22phox peptide binding, fluorescence polarization, 2 h | inhibition, % at 24.7 µM | hit rate 0.53% among 220,000;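 also: 0% = p47phox with labelled peptide and 100% = labelled peptide alone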
Numbers without * were called inactive; . = not tested or not shown; ! = a repeat was not active. Sampled rows, rich in hits. Any-hit rate of the full collection: about 3.7%.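 The calls were made as follows, unless noted: active = inhibition above about 30% (limit read from the data); inactive = the rest.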

SMILES	WT yeast gro inh	EBV gp42 block	14-3-3 Bad PPI	RBBP9 inhibitor	eIF4E-4G inh	p47phox inh
Cc1onc(-c2ccccc2)c1C(=O)N/N=C/C(Br)=C/c1ccccc1	82*	1	0	-9	-4	-1
CC(C)CC(=O)N1CCN(Cc2ccccc2[N+](=O)[O-])CC1	-7	-6	29	-4	1	-1
CC(CCc1ccccc1)NCC#N (configuration not stated)	.	-20	0	0	0	-26
O=C(NC1CCC(O)CC1)c1cc(-c2ccco2)nc2ccccc12 (configuration not stated)	-21	8	12	0	40*	-5
S=C(Nc1ccc(Cl)c(Cl)c1)NC1CCN(Cc2ccccc2)CC1	74*	-4	-12	-13	-1	-14
O=C(OCc1nnc(-c2ccccc2)o1)C12CC3CC(CC(Br)(C3)C1)C2	70*	1	16	-13	-1	0
CCOC(=O)c1nn(-c2ccc(OC)cc2)c(=O)c2c(N)scc12	14	6	-15	13	5	-16
OCCN1CCN(c2ncnc3c2c(-c2ccccc2)cn3-c2ccc(F)cc2)CC1	6	-3	-7	-6	-1	3
Cn1ccc(NC(=O)Nc2cccc([N+](=O)[O-])c2)n1	1	4	-4	-15	0	-6
CC/C(C)=N\Nc1nc(-c2cc3cc(OC)ccc3oc2=O)cs1	.	1	-13	-1	1	-10
O=C(C1CCCN(Cc2ccccc2)C1)N1CCc2ccccc2C1 (configuration not stated)	-12	-10	78*	4	1	-7
Cc1cc[n+](Cc2ccc([N+](=O)[O-])cc2)cc1	8	-24	-14	3	2	5
Cn1c(=O)c2c(nc(N3CCOCC3)n2C)n(C)c1=O	-15	0	6	-7	0	-18
O=C(c1c[nH]c(C(=O)N2CCN(c3ccccc3F)CC2)c1)c1cccc(Cl)c1Cl	54	-7	44	-4	0	-12
N/C(=N\OC(=O)C12CC3CC(CC(C3)C1)C2)c1cccnc1	-5	-2	33	2	3	-10
Cc1c(C(=O)C(=O)N2c3ccccc3CC2C)c2ccccc2n1C (configuration not stated)	14	5	-17	-7	0	41*
O=C(C1=C(O)C(=O)N(c2ncccn2)C1c1ccc(F)cc1)c1ccco1 (configuration not stated)	.	-7	-5	4	-1	-1
Cc1ccc(Cn2c(Cc3ccccc3)nc3ccccc32)cc1	71*	6	66	6	2	-21
Cc1ccsc1C(=O)OCc1csc(-c2ccccc2)n1	67*	3	-4	-1	5	-5
Fc1ccc(C2=CC(c3ccc(Br)o3)n3ncnc3N2)cc1 (configuration not stated)	-6	62*	-4	-8	3	-18
COc1cc2c(-c3ccc(O)cc3)nc3c(c(C)nn3-c3ccccc3)c2cc1OC	10	4	54	-2	39*	34*
c1ccc(N(c2ccccc2)c2nc(-n3ccnc3)nc(-n3ccnc3)n2)cc1	98*	3	-6	-2	10	7
CC1CCCCN1C(=O)Cn1cnc2cc([N+](=O)[O-])ccc2c1=O (configuration not stated)	10	-2	22	-7	0	0
CCOC(=O)C1CCCN(Cc2ccc3c(c2)OCO3)C1 (configuration not stated)	-3	-16	75*	6	-1	-8
Cc1ccc(NC(=O)Cn2cccc2)cc1C	-16	-11	-3	-1	0	-5
SMILES	WT yeast gro inh	EBV gp42 block	14-3-3 Bad PPI	RBBP9 inhibitor	eIF4E-4G inh	p47phox inh
C/C(=N\NC(=S)NCCc1ccccc1)c1cccc(Br)c1	27	-11	-9	-1	-2	-20
Cc1cc(=O)n2c(n1)NC(Nc1cccc(C)c1C)=NC2c1ccccc1 (configuration not stated)	.	-10	1	-7	2	0
CN(CCC#N)C(=O)COC(=O)c1c2c(nc3ccccc13)/C(=C/c1ccco1)CC2	27	95*	-10	-4	7	-10
COC(=O)c1ccn(C(=O)c2ccc(Cl)cc2)n1	93*	3	4	-1	-4	-10
Cc1nc(C)c(C(=O)NCCC(c2ccccc2)c2ccccc2)o1	0	4	92*	-7	0	-10
CN1CCS/C1=C/C=C1/SC(=S)N(Cc2ccccc2)C1=O	-11	-213	-8	-9	-4	3
CC1CCCCN1C(=O)c1cc(-c2ccc(Cl)c(Cl)c2)on1 (configuration not stated)	29	-30	3	-3	4	-7
COc1ccccc1CN1CCN(C(=O)c2ccncc2)CC1	-3	-4	83*	-3	63*	2
CCCCN1C(=S)NC[C@@H]1Cc1cccc2ccccc12	.	-9	-4	.	-1	-15
COc1cc(OC)c(/C=N/NC(=O)c2ccc(NC(C)=O)cc2)cc1Br	-5	-6	76*	3	42*	15
CCOC(=O)c1cnc2ccc(OCC)cc2c1NCc1ccccc1	86*	-17	-9	-1	-4	2
COc1ccc(Cn2nc(-c3ccccc3)c(N3CCCCC3)cc2=O)cc1	71*	-2	4	-9	5	-4
CC1CC2(CCCC2)N(C(=O)c2ccccc2)Cc2ccccc21 (configuration not stated)	72*	-5	-13	-2	4	3
CCOC(=O)c1cnc(SC)nc1Sc1ccccc1Cl	67*	1	.	-7	.	3
COC(=O)N/N=C/c1cn(Cc2ccccc2Cl)c2ccccc12	-25	12	-12	-3	-2	-7
O=c1[nH]c(C(Cl)Cl)nc2sc3c(c12)CCN(Cc1ccccc1)C3	-12	56*	20	-1	10	-46
Cc1c(/C=N/NC(=O)c2cccs2)c2ccccc2n1Cc1ccccc1Cl	.	-30	4	-6	-2	-22
Cc1ccc(C(C)NC(=O)/C(C#N)=C\c2c(C)[nH]c3ccccc23)cc1 (configuration not stated)	88*	-12	-7	-7	1	-18
C/C(=N\NC(=S)NCc1ccccc1)c1ccc2ccccc2c1	64*	-6	-34	-18	1	-9
COc1ccc(CN2C(=O)c3ccccc3C2=O)cc1C(=O)Nc1ccc(C)cc1C	-16	-17	-1	-9	16	-6
CC(=O)N1C(C)(C)CC(=NOC(=O)c2ccc(C)cc2)CC1(C)C	13	-16	-4	-3	-1	15
CN1CCN(c2ccc(C(=O)c3cn(-c4ccc(F)c(Cl)c4)nn3)cc2)CC1	24	-6	76*	-8	-8	13

Source: PubChem
